High-throughput results as filed in PubChem.
Hits are enriched below; roughly 9.4% of the tested compounds scored in any of these assays.
Mdm2 MdmX PPI – inhibitors of human Mdm2-MdmX association, primary screen, cell-based, luminescence, split luciferase, SaOS-2, uHTS; Protein Mdm4 (Homo sapiens) + E3 ubiquitin-protein ligase Mdm2 (Homo sapiens), …; SaOS-2 split-luciferase Mdm2/MdmX complementation; inhibition, % at 8 µM; actives 3% (n = 330,000); AID 485346, 2010;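 active = inhibition of at least 50% at 8 µM in the primary screen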
Target sequence (O15151 whole entry, looked up): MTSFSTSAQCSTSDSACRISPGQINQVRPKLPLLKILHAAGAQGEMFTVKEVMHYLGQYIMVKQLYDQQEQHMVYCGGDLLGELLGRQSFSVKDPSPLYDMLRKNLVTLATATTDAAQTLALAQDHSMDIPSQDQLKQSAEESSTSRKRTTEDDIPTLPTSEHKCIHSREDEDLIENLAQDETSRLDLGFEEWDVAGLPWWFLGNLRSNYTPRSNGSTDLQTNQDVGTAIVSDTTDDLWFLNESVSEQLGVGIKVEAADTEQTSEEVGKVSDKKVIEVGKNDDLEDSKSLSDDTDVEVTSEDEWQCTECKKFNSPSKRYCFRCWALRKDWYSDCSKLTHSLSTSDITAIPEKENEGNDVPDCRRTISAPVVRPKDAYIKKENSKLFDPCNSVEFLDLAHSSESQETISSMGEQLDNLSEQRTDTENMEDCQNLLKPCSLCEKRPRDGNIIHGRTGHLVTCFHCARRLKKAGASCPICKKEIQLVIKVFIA
Target sequence (Q00987 whole entry, looked up): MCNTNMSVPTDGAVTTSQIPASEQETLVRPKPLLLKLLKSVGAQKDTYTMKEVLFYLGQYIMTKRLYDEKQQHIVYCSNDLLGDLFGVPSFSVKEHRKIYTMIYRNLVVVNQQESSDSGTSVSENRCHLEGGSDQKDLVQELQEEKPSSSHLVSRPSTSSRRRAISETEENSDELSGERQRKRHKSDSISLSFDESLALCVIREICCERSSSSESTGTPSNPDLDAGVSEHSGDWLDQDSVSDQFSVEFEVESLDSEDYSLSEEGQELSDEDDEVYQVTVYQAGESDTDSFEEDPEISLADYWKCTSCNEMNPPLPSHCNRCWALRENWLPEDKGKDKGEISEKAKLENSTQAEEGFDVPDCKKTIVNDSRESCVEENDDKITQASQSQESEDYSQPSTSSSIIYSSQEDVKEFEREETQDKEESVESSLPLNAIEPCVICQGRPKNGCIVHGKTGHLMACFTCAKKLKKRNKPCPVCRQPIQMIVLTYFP
L major viab – Leishmania major promastigote growth inhibition, primary screen | AID 1063, 2008 | inhibition, % at 10 µM | Leishmania major promastigotes, resazurin fluorescence viability | actives 9% (n = 200,000); in the data active = inhibition above about 50%;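 note: promastigotes grown with compound for 44 hours at 28 °C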
SKKanGAS inh – S. pyogenes SKKanGAS growth inhibitors in kanamycin, primary screen, streptokinase expression inhibitor project, SKKanGAS strain, BacTiter-Glo luminescence; 6 h; inhibition, % at 7.5 µM; actives 1.3% (n = 300,000);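 active = mean replicate score, as percent of positive control median, at least 50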;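 note: strain carries kanamycin resistance gene driven by streptokinase promoter and grows in 40 µg/ml kanamycin; loss of luminescence reflects streptokinase promoter inhibition or plain growth inhibition; 0% = median of DMSO wells and 100% = positive control at its reference dose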
T cruzi inh – inhibitors of intracellular T. cruzi growth, primary screen, luminescence, NIH3T3 host cells | T. cruzi beta-gal in NIH3T3, 90 h | actives 1.4% (n = 300,000) | inhibition, % (concentration not given with the values);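 active = mean inhibition across valid replicates above about 55%, limit read from the data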;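 note: signal also drops with host cell toxicity which is not excluded here; 0% = plate median of DMSO wells and 100% = zero luminescence signal; higher percent means less beta-gal luminescence so fewer parasites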
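Assay system: NIH/3T3 host cells with β-galactosidase reporter T. cruzi; input: 5,000 host fibroblasts per well; compound: single 50 nL compound addition per well in DMSO; timing: ≥90 h infection period, 3 h prior cell attachment; measured by: GalScreen β-gal luminescence, detergent lysis, 60 min; evaluation: percent inhibition of parasite-derived β-gal signal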
Beta cell apopt – inhibitors of cytokine-induced beta cell apoptosis, primary screen, luminescence; INS-1E cytokine-induced death, ATP luminescence, 48 h; percent of positive-control rescue, neutral wells zero; protection from apoptosis, % (no concentration beside the values); actives 0.8% (n = 300,000);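 active = Every replicate reaches about 75%, or at least half do and their mean reaches it too, limit read from the data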;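 note: 0% = cytokine-treated negative control wells and 100% = positive control rescue; higher means more ATP so stronger rescue from cytokine killing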
CSC inhib – cancer stem cell viability inhibitors, primary screen, luminescence | cancer stem cell-like cells viability | inhibition, % at 7.5 µM | actives 1.1% (n = 300,000) | AID 2717, 2010; in the data active = inhibition above about 75%; tested in HMLE shEcad cells
Starred values were filed as active, the others as inactive; ? = inconclusive; / = no result shown.

SMILES	Mdm2 MdmX PPI	L major viab	SKKanGAS inh	T cruzi inh	Beta cell apopt	CSC inhib
Cc1cc(C)n2nc(CC(=O)NNC(=O)c3ccccc3Cl)nc2n1	-10.3	/	-1.8	3.6	-0.1	-3.2
CC(=O)C1=C(C)OC(N)=C(C#N)C1c1cccc2ccccc12 (stereo unspecified)	30.9	/	17.5	-1.6	-5.1	-20.8
Cc1cccc(N/C=C(\[N+](=O)[O-])S(=O)(=O)c2ccccc2)c1C	-13.4	-6.3	-7.5	81.9*	-3.9	-7.9
COc1ccc(S(=O)(=O)N2CCCCC2)cc1NC(=S)Nc1ccccc1	5.8	84.0*	0.0	2.0	2.1	-2.6
COCCN=c1scc(C)n1/N=C/C1CC2C=CC1C2 (stereo unspecified)	15.0	6.6	-0.1	7.4	0.6	3.3
COc1ccccc1-n1c(=O)c(C#N)c(-c2ccc([N+](=O)[O-])cc2)c2cc(C(=O)c3ccccc3O)cnc21	17.4	/	4.3	19.5	6.0	8.6
CCN(CC)C(=O)C1CCCN(Cc2ccc(N(C)C)cc2)C1 (stereo unspecified)	14.3	/	0.9	71.5*	-1.8	-5.6
COc1cc(CN2CCC(CO)(CCOc3ccccc3)CC2)cc(OC)c1OC	-11.0	87.4*	-1.4	2.5	0.0	/
O=C1C=C(Nc2ccc(O)cc2)C(=O)c2ccccc21	-24.6	/	29.0	-8.8	99.6*	104.6*
Cc1cccc(C(=O)N2CCC(Cc3ccccc3)CC2)c1[N+](=O)[O-]	24.5	52.6*	-18.6	-8.4	4.7	-23.9
COc1cc(C(=O)N/N=C(\c2ccccc2)c2ccccn2)cc(OC)c1OC	46.5	99.5*	23.2	55.0*	86.0*	36.4
Cc1ccc(S(=O)(=O)N(C)C)cc1NC(=O)COC(=O)C1CCN(S(=O)(=O)c2cccs2)CC1	-4.8	/	-9.7	-6.2	-2.6	1.2
Cc1cnc(C(=O)Nc2cccc3cccnc23)cn1	/	97.4*	-5.6	65.7*	/	/
O=C(Nc1ccncc1)c1ccc2c(c1)S(=O)(=O)c1ccccc1C2=O	33.4	99.5*	3.2	2.5	-4.9	12.5
CCN(CC)C(=O)C1CCCN(C(=S)Nc2cccc3ccccc23)C1 (stereo unspecified)	15.5	-9.3	0.1	8.4	85.3*	16.2
Cc1ccc(C)c(S(=O)(=O)NCc2ccc(C(=O)N3CCC(Cc4ccccc4)CC3)cc2)c1	35.8	26.9	3.2	64.1*	5.1	37.2
Cc1ccc(C(=O)NCCSC2CCCCC2)cc1S(=O)(=O)Nc1ccccc1	1.6	97.2*	-2.9	11.5	13.4	37.9
CCCCOc1ccc(/C=C/C(=O)Nc2ccc(C(N)=O)cc2)cc1	-1.8	90.6*	-7.7	-8.8	8.8	-2.6
CCOC(=O)C1=C(C)NC2=C(C(=O)c3ccccc32)C1c1cccnc1 (stereo unspecified)	15.4	81.9*	15.5	16.9	3.4	-15.4
COc1ccc(CNCCc2ccccc2)cc1OCC(N)=O	3.8	-3.6	-6.6	?	4.6	14.4
COc1ccccc1-c1coc2c(CN3CCCC(C)C3)c(O)ccc2c1=O (stereo unspecified)	18.0	/	3.2	10.5	-4.2	6.1
CC(Sc1ccc(S(=O)(=O)N2CCN(C)CC2)cn1)C(=O)NC1CCCCC1 (stereo unspecified)	-31.7	/	/	/	5.5	-11.2
S=C(NCc1cccnc1)Nc1ccc(Oc2ccc(Cl)cc2)cc1	7.3	/	-38.0	3.0	-0.6	33.9
O=C(N/C(=C/C=C/c1ccccc1)C(=O)N1CCOCC1)c1ccccc1Br	12.6	10.9	3.0	1.0	2.7	-0.2
COc1ccc(C2C(C#N)=C(N)OC3=C2C(=O)CCC3)cc1Cn1nc(C)c([N+](=O)[O-])c1C (stereo unspecified)	16.2	92.8*	-2.1	-4.8	-10.4	-7.2
SMILES	Mdm2 MdmX PPI	L major viab	SKKanGAS inh	T cruzi inh	Beta cell apopt	CSC inhib
O=C(/C=C/c1cccc([N+](=O)[O-])c1)N1CCN(c2ccccn2)CC1	-12.6	/	-6.0	21.7	0.9	-15.1
NC(=S)N/N=C/c1c(O)c(Br)cc2oc3c(c12)CCCC3	47.3	/	87.0*	18.5	82.4*	38.7
Cc1ccc(N=Cc2ccc(N(C)C)cc2)cc1	14.3	-2.3	6.6	-2.7	-1.4	-9.3
N#CC1(NC(=O)CSc2nnc(-c3ccccc3F)n2N)CCCCC1	-12.7	/	5.7	-2.4	-0.5	-8.0
COc1ccc(CN2CCC(CO)(CCOc3ccccc3)CC2)cc1C	-6.2	85.0*	-3.9	25.4	/	/
CCC(C(=O)Nc1cccc(S(=O)(=O)N(C)c2ccccc2)c1)c1ccccc1 (stereo unspecified)	-3.0	/	/	/	-0.1	15.2
Cc1nn(-c2ccccc2)c(N)c1C(c1ccc(C(C)C)cc1)c1c(C)nn(-c2ccccc2)c1N	25.9	29.2	16.9	30.4	97.3*	-5.8
COc1ccccc1NC(=O)Nc1nc(CC(=O)N2CCN(c3ccccc3OC)CC2)cs1	28.8	/	58.9*	-0.2	-0.8	/
CN(C)c1ccc(C(=O)Nc2nnc(C3=COCCO3)o2)cc1	9.0	46.4	3.1	-5.9	-8.2	-5.3
Cc1c(Cc2ccccc2)c(=O)oc2cc(OCc3ccc(C(=O)O)cc3)ccc12	-1.1	-6.9	54.4*	-17.3	-1.6	-4.6
COc1ccc(CNCC(O)(c2ccccc2)c2ccc(F)cc2)cc1 (stereo unspecified)	6.1	/	0.1	28.3	3.8	-3.6
Cc1cc(-c2csc(N)n2)c(C)n1C	12.6	5.8	1.5	4.2	3.8	7.7
S=c1nc[nH]c2nc[nH]c12	29.2	/	-4.9	?	-1.9	84.3*
O=C(Nc1cc(-c2ccccc2)[nH]n1)c1ccccc1F	-78.9	/	-4.5	6.8	4.8	22.5
CC(C)(C)NCCOc1ccc2ccccc2c1	15.3	11.4	-3.5	-23.1	-1.0	-3.2
CCC(=O)c1ccc(OCC(=O)NC2CCCC2)cc1	19.1	/	/	/	0.2	7.8
Cc1ccc(Cn2ccc(NC(=O)c3cc(-c4ccc(Cl)cc4)on3)n2)cc1	-11.7	57.5*	0.8	-3.1	-10.3	-11.7
C[C@H]1c2cccc(O)c2C(O)=C2C(=O)[C@]3(O)C(O)=C(C(N)=O)C(=O)[C@@H](N(C)C)[C@@H]3[C@@H](O)[C@@H]21	-54.5	/	96.8*	-22.7	-1.6	-4.8
COc1ccc2[nH]c(C)c(CCNC(=S)Nc3ccccc3C)c2c1	28.8	8.2	-6.1	0.9	/	-3.1
O=Cc1ccccc1Oc1ccccc1	14.4	1.3	-3.7	-4.3	-2.0	0.9
CSCc1nnc(NC(=O)c2ccc(S(=O)(=O)N(C)C)cc2)o1	7.5	-7.7	-2.5	-3.1	4.8	-5.9
CCOC(=O)C1(CCCc2ccccc2)CCN(Cc2cn(CC)nc2C)CC1	11.7	84.3*	-31.6	-27.7	7.0	38.8
COC(=O)c1ccc(OC(=O)CCN2c3ccccc3Sc3ccccc32)cc1	18.2	-5.6	-11.4	-16.6	3.2	-9.3
